Test results published in the RNAGym collection of RNA variant scans (doi:10.1101/gad.245936.114).
Variants at the floor of the assay were thinned out.

B1: tRNA (parent)
chain: CUCUCGGUAGCCAAGUUGGUUUAAGGCGCAAGACUUUAAUUUAUCACUACGAAAUCUUGAGAUCGGGCGUUCGACUCGCCCCCGGGAGAUUUUUUCCUCGAGCAA

Variants of: B1
Experiment: nonsense suppression (GFP-seq) (ratio to wild type); higher = more function; SUP4oc tRNA, yeast GFP reporter sort-seq
Procedure, shortened: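 Yeast carrying genome-integrated SUP4oc tRNA variants from a library with ~3% random mutations were grown in raffinose/galactose medium with 80 mg/L adenine. Each strain also carried a galactose-driven GFP ochre reporter and RFP. Cells were sorted into GFP/RFP bins, and each bin was Illumina-sequenced (phred ≥30). Nonsense suppression (GFPSEQ) is the bin median GFP/RFP, weighted by each variant's estimated cell share per bin, relative to wild-type SUP4oc; variants needed ≥100 reads and ≥30 cells.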
G61C A87C gave a nonsense suppression of 0.0361. Variant G61C A87G has a nonsense suppression of 0.247. Work on G61C A87U yielded a nonsense suppression of 0.3. For U63A C68U, the nonsense suppression was 0.755. In the case of U57C C79U, the nonsense suppression is reported as ≤ 0.026. In the case of U58G G59A C80U G86U, the nonsense suppression is reported as ≤ 0.026. With G61C C68U the nonsense suppression was 0.633. For G66C G85A, the nonsense suppression was ≤ 0.026. For U71C C72G, the nonsense suppression was ≤ 0.026. Variant G67A has a nonsense suppression of 0.188. For C68G G69A, the nonsense suppression was ≤ 0.026. Variant A62U C75G has a nonsense suppression of 0.201. For U70C A74G A87C, the nonsense suppression was ≤ 0.026. U57C G73A gave a nonsense suppression of 0.0414. For A60U G65C C81G, the nonsense suppression was 0.203. For G59C U63A G66A C68U C72A, the nonsense suppression was ≤ 0.026. With G59U A89G the nonsense suppression was ≤ 0.026. With G59C A60C U71G G78A the nonsense suppression was ≤ 0.026. Work on G61U C80U yielded a nonsense suppression of 0.677. For U63G C72U, the nonsense suppression was 0.0334. In the case of A62U G78A, the nonsense suppression is reported as 0.0537. In the case of G65C G66C U76C, the nonsense suppression is reported as 0.793. For G61A G65C G69A C80U, the nonsense suppression was ≤ 0.026. For U57A G66A G78C C82A, the nonsense suppression was ≤ 0.026. With G66A U76C C81U the nonsense suppression was ≤ 0.026. With U71C C77G G84A the nonsense suppression was ≤ 0.026. Variant U58G G66C C80G has a nonsense suppression of 0.0324. In the case of G61A G67A G73C, the nonsense suppression is reported as ≤ 0.026. In the case of C68U C83G, the nonsense suppression is reported as ≤ 0.026. In the case of A62U G84C, the nonsense suppression is reported as 0.0347. Variant G61A G84C has a nonsense suppression of 0.0752. Work on U63C C75A yielded a nonsense suppression of 1.04. U63C C75U showed a nonsense suppression of 1.1. Work on G66A C75A yielded a nonsense suppression of 1.18. Variant G66A C75U has a nonsense suppression of 0.368. C68U gave a nonsense suppression of 1.05. G61C G84U gave a nonsense suppression of 0.199. For G61A C83A, the nonsense suppression was 0.0363. With C64G C79A the nonsense suppression was ≤ 0.026. For U58C A89C, the nonsense suppression was ≤ 0.026. Variant A60C A62U has a nonsense suppression of 0.0785. In the case of U71G A89U, the nonsense suppression is reported as ≤ 0.026. In the case of G65A C75A, the nonsense suppression is reported as 0.109. Work on G69U G86C yielded a nonsense suppression of 0.17. Work on A60G A74C yielded a nonsense suppression of 0.0318. A60G A74G showed a nonsense suppression of 0.0684. For G59U U63C, the nonsense suppression was 0.868. For G61U U63G, the nonsense suppression was 0.232. With G61U U63C the nonsense suppression was 0.808. With G66A G67A G86C the nonsense suppression was ≤ 0.026. With G59U G88A the nonsense suppression was ≤ 0.026. Work on U70A U76G yielded a nonsense suppression of 0.183. A60U U63G gave a nonsense suppression of 0.789. U63C U76C showed a nonsense suppression of 0.693. With G65C C81G the nonsense suppression was 1.06. With U58A G59A U63A G69C U70G the nonsense suppression was ≤ 0.026. G59A C75A showed a nonsense suppression of 0.717. In the case of G69U C72G, the nonsense suppression is reported as ≤ 0.026. In the case of C64G U70C G84U, the nonsense suppression is reported as ≤ 0.026. With G61A C79G the nonsense suppression was ≤ 0.026. Work on G61A C79U yielded a nonsense suppression of 0.209. U58A G61A gave a nonsense suppression of 0.0532. For U58G G85U G86U, the nonsense suppression was ≤ 0.026. In the case of A60G G66U, the nonsense suppression is reported as 0.0286. With U57A U76A the nonsense suppression was ≤ 0.026. With G61C G65A C68U the nonsense suppression was ≤ 0.026. For A60G G85U, the nonsense suppression was 0.138. A60G G85C showed a nonsense suppression of 0.119. In the case of A60G G85A, the nonsense suppression is reported as 1.16. G61U C82U showed a nonsense suppression of 0.73. With U63G G85A the nonsense suppression was 0.787. Variant A60C G73C has a nonsense suppression of 0.0519. With A60C G73U the nonsense suppression was 0.049. Variant G59U has a nonsense suppression of 0.116. Variant C68U U70C has a nonsense suppression of 0.0321. In the case of U63G G66U G84A, the nonsense suppression is reported as ≤ 0.026. With U57C A89G the nonsense suppression was ≤ 0.026. Work on A60C C75U yielded a nonsense suppression of 0.167. For G67A G78U, the nonsense suppression was 0.0411. With U58C G61U U63C the nonsense suppression was ≤ 0.026. For A62G C75U C83A, the nonsense suppression was ≤ 0.026. In the case of G61U A62U, the nonsense suppression is reported as 0.0397. For A62C G85A, the nonsense suppression was ≤ 0.026. With A62G U63C G66A the nonsense suppression was ≤ 0.026. For G61C A89C, the nonsense suppression was ≤ 0.026. Work on U63G G69A yielded a nonsense suppression of 0.116. For C68U U71C, the nonsense suppression was 0.0274. For U58G C77U, the nonsense suppression was ≤ 0.026. With A62G C80U C81G the nonsense suppression was ≤ 0.026. U57A G85U gave a nonsense suppression of 0.0736. Variant U57A G85A has a nonsense suppression of 0.165. With A60G G73C the nonsense suppression was ≤ 0.026. U63G A87U showed a nonsense suppression of 0.0518. For G65U G85A, the nonsense suppression was ≤ 0.026. Variant A62G C75G has a nonsense suppression of 0.205. A62G C75A gave a nonsense suppression of 0.219. With G61C G67A the nonsense suppression was 0.0647. With U57A G67U U76C the nonsense suppression was ≤ 0.026. Variant G61U G78U has a nonsense suppression of 0.165. In the case of U63A G66U U71A A87G, the nonsense suppression is reported as ≤ 0.026. U58C G61C showed a nonsense suppression of 0.0324. Variant U58C G61A has a nonsense suppression of 0.0586. Variant U63G A89G has a nonsense suppression of 0.0674. With G61C G78A C79U the nonsense suppression was ≤ 0.026. In the case of A62U, the nonsense suppression is reported as 0.193. G67U C79G showed a nonsense suppression of 0.768. For U63A C82U, the nonsense suppression was 0.178. Variant U57C A87G has a nonsense suppression of 0.0399. In the case of G65C G88A, the nonsense suppression is reported as ≤ 0.026. A60U G73A showed a nonsense suppression of 0.222. For U57A U63C, the nonsense suppression was 0.0744. With U57G G85C the nonsense suppression was ≤ 0.026. In the case of U63A G85U, the nonsense suppression is reported as 0.23. U63A G85A gave a nonsense suppression of 1.09. With G61A C75A the nonsense suppression was 0.842. In the case of G61A C75U, the nonsense suppression is reported as 0.923. Variant G67C C79G has a nonsense suppression of 1.03. For A60G U63A, the nonsense suppression was 0.163. For C64G G66U A87G, the nonsense suppression was ≤ 0.026. With G61A U63C the nonsense suppression was 0.728. Variant G61A U63G has a nonsense suppression of 0.227. Variant G61A U63A has a nonsense suppression of 0.304. For U63G C82U, the nonsense suppression was 0.0882. Work on G61U yielded a nonsense suppression of 1.03. In the case of G61A, the nonsense suppression is reported as 0.853. G61C gave a nonsense suppression of 1.14. With A62G G78U the nonsense suppression was 0.0339. G67A G84U gave a nonsense suppression of 0.0504. For A60U G65U A74C C82A, the nonsense suppression was ≤ 0.026. Variant A60G G69A has a nonsense suppression of 0.0526. In the case of A60C G67A, the nonsense suppression is reported as ≤ 0.026. With A62G G67A the nonsense suppression was ≤ 0.026. In the case of U70G C82G, the nonsense suppression is reported as ≤ 0.026. G66A G78A showed a nonsense suppression of 0.0402. For G67A U76G G78A, the nonsense suppression was ≤ 0.026. G61A C80U gave a nonsense suppression of 0.232. Variant U63G U71C has a nonsense suppression of 0.028. With G66A C72G the nonsense suppression was ≤ 0.026. Variant A60U G67A has a nonsense suppression of 0.0457. In the case of C68U G85C, the nonsense suppression is reported as ≤ 0.026. For U57C G66U C81A, the nonsense suppression was ≤ 0.026. In the case of A62C C64U G84C, the nonsense suppression is reported as ≤ 0.026. In the case of G67A U71C A89C, the nonsense suppression is reported as ≤ 0.026. In the case of U57C U58A A62C, the nonsense suppression is reported as ≤ 0.026. Variant G61C U71C has a nonsense suppression of 0.061. In the case of A60C, the nonsense suppression is reported as 0.489. Variant A60U has a nonsense suppression of 0.984. A60G gave a nonsense suppression of 1.14. G61C U76C gave a nonsense suppression of 0.23. Variant G61C C75A has a nonsense suppression of 1.06. In the case of G61C C75G, the nonsense suppression is reported as 1.21. With U58A U70C A74G the nonsense suppression was ≤ 0.026. For U58A U70C G86C A89C, the nonsense suppression was ≤ 0.026. With U57A G61A the nonsense suppression was 0.0464. With U63G G78U the nonsense suppression was 0.0445. For U63G G78A, the nonsense suppression was 0.0891. In the case of G59U A62C A89G, the nonsense suppression is reported as ≤ 0.026. In the case of U58C G73A, the nonsense suppression is reported as 0.0472. In the case of G61C U63G, the nonsense suppression is reported as 0.12. Work on G61C U63C yielded a nonsense suppression of 0.196. Variant A60G C75A has a nonsense suppression of 0.976. In the case of A60U U70C U76C, the nonsense suppression is reported as ≤ 0.026. In the case of A62C G78A, the nonsense suppression is reported as ≤ 0.026. For A62G G65C, the nonsense suppression was ≤ 0.026. U63C C68U showed a nonsense suppression of 0.228. Work on C68A C75A yielded a nonsense suppression of 0.0286. With G61C G73A the nonsense suppression was 0.213.
